“Also recorded” adds a separate entry of the source. Where two headings read alike, the source gives them in different places. Marks after values point to notes of the source that are not given here.
How the values were obtained:
[1] = Octanol/water partition coefficient by HPLC; format: physicochemical; settings: estimated by HPLC of both phases
[2] = Stability in aqueous buffer at 4°C; format: physicochemical; settings: 0.01M Tris/HCl pH 7.4, concentration close to saturation
In short: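 Excess test compound was stirred 24 h in 0.01 M Tris/HCl, pH 7.4, and centrifuged at 10,000g to give a near-saturated solution. This was stored at 4°C and monitored over time by reverse-phase HPLC (acetonitrile elution).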

Xenopus laevis tadpoles [3] = assay: General anesthetic potency, loss of righting reflexes; format: in vivo; settings: recovery in fresh solution overnight
[4] = target: human α1β2γ2L GABAA receptor (Homo sapiens, UniProt P14867+P18507+P47870); assay: Two electrode voltage clamp of GABAA receptor currents in Xenopus oocytes; format: cell-based; settings: for Imax of GABA current enhancement / nH of GABA current enhancement: 3 μM GABA (~EC5); for nH of GABA concentration response curve in the presence of drug: 6 μM 6; for nH of GABA concentration response curve in the presence of drug / Shift in GABA dose response curve to the left: 4.4 μM propofol; for Shift in GABA dose response curve to the left: twice the tadpole anesthesia EC50: 6 μM 6
Sequence of human α1β2γ2L GABAA receptor (P14867 28-456): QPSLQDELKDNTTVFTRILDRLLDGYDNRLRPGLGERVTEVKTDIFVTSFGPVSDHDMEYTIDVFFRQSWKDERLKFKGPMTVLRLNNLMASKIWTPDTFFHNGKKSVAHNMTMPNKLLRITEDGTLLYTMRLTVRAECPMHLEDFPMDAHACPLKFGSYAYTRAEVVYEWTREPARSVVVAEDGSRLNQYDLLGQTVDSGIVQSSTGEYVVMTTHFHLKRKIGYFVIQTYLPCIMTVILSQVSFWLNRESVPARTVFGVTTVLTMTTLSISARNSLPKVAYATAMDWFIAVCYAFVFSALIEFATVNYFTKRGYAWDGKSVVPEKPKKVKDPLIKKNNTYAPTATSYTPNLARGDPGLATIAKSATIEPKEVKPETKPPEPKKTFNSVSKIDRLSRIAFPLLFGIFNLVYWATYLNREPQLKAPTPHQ
Sequence of human α1β2γ2L GABAA receptor (P47870 25-512 limits assumed): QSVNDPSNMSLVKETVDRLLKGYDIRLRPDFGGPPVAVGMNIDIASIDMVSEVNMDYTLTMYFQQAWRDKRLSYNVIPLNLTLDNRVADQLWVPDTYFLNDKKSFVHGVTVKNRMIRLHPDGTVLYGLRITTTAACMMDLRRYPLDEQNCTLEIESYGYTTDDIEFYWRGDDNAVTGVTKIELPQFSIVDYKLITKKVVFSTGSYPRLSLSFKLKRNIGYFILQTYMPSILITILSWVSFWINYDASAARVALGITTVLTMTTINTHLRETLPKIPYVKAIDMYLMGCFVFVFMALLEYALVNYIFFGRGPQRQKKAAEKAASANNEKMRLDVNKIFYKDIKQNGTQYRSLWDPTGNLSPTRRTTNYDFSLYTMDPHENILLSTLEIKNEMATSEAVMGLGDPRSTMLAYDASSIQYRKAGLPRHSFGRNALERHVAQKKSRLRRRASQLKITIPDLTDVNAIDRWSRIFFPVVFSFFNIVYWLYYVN
Sequence of human α1β2γ2L GABAA receptor (P18507 40-475): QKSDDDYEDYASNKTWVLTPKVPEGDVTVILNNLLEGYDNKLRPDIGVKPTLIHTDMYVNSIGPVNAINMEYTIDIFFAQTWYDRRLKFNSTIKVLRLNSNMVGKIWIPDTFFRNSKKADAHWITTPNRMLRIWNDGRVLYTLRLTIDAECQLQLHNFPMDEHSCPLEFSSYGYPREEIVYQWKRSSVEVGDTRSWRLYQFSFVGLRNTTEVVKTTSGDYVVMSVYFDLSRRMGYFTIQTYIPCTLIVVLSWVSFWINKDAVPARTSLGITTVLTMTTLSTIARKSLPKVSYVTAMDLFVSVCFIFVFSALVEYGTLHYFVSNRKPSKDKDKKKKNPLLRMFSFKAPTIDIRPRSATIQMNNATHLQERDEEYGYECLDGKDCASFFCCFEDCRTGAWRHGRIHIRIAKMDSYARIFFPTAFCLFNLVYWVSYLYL

[5] = target: α1β3γ2 GABAA receptors (benzodiazepine site) (Homo sapiens, UniProt P14867+P18507+P28472); format: binding; settings: for Enhancement of specific [3H]flunitrazepam binding: maximal effect; for effect on [3H]flunitrazepam binding above 40 μM: above 40 μM up to 400 μM
Sequence of α1β3γ2 GABAA receptors (benzodiazepine site) (P14867 28-456): as the sequence (P14867 28-456) above
Sequence of α1β3γ2 GABAA receptors (benzodiazepine site) (P28472 26-473): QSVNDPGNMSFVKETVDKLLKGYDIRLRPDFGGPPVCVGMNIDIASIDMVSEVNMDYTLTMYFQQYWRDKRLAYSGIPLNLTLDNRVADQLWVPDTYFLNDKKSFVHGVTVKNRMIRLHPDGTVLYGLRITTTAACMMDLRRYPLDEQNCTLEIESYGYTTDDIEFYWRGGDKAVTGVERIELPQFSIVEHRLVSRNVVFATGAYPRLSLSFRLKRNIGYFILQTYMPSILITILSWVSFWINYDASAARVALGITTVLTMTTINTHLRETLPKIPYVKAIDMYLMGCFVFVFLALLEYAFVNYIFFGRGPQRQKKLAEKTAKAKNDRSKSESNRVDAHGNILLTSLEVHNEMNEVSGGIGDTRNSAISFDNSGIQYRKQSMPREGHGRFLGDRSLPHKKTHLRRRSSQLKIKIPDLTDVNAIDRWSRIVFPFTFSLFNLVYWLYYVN
Sequence of α1β3γ2 GABAA receptors (benzodiazepine site) (P18507 40-475): as the sequence (P18507 40-475) above

[6] = target: α1β3γ2 GABAA receptors (agonist site) (Homo sapiens, UniProt P14867+P18507+P28472); assay: Modulation of [3H]muscimol binding to GABAA receptor membranes from HEK293 cells
Sequence of α1β3γ2 GABAA receptors (agonist site) (P14867 28-456): as the sequence (P14867 28-456) above
Sequence of α1β3γ2 GABAA receptors (agonist site) (P28472 26-473): as the sequence (P28472 26-473) above
Sequence of α1β3γ2 GABAA receptors (agonist site) (P18507 40-475): as the sequence (P18507 40-475) above

Torpedo nACh receptor [7] = target: T1, Torpedo nACh receptor (Tetronarce californica, UniProt P02710+P02712+P02714+P02718); assay: Inhibition of ACh-elicited currents of Torpedo nACh receptors in Xenopus oocytes; format: cell-based; settings: 10 μM ACh (~EC20)
T1 sequence (P02710 25-461): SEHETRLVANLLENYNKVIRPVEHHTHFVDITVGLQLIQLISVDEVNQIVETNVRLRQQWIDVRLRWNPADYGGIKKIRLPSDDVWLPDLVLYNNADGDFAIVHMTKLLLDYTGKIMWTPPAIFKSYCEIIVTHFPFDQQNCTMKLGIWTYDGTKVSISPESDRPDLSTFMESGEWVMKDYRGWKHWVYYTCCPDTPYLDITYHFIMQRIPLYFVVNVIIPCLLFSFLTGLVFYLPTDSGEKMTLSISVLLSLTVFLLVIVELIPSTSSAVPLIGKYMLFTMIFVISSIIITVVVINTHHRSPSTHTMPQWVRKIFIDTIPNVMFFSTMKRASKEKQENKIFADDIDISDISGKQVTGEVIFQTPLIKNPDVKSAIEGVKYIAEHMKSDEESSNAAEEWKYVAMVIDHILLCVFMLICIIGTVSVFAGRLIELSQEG
T1 sequence (P02712 25-493): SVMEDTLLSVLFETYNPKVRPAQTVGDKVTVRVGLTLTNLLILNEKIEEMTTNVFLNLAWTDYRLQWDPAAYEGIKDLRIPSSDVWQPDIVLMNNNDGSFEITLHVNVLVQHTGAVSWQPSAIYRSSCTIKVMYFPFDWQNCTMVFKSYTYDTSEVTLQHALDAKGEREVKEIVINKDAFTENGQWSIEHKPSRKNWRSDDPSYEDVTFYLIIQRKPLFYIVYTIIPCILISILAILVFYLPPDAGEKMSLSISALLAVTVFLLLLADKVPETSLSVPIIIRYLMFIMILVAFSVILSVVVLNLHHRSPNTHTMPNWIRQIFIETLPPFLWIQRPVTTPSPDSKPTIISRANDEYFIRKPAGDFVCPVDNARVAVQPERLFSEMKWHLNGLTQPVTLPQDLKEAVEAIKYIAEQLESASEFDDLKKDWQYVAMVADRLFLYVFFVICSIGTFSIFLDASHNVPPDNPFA
T1 sequence (P02714 18-506): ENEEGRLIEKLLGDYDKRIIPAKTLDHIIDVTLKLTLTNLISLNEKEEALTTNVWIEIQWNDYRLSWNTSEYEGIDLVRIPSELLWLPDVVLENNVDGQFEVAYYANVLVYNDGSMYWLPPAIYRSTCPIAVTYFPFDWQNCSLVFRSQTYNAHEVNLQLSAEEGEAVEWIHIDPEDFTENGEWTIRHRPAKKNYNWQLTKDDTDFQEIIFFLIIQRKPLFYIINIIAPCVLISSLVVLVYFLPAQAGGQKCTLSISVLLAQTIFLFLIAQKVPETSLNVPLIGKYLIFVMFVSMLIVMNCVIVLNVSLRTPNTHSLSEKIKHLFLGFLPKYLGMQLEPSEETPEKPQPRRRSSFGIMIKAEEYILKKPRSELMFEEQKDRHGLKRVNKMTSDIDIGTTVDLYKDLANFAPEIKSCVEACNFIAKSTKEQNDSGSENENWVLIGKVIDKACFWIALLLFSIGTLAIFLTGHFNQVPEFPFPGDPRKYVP
T1 sequence (P02718 22-522): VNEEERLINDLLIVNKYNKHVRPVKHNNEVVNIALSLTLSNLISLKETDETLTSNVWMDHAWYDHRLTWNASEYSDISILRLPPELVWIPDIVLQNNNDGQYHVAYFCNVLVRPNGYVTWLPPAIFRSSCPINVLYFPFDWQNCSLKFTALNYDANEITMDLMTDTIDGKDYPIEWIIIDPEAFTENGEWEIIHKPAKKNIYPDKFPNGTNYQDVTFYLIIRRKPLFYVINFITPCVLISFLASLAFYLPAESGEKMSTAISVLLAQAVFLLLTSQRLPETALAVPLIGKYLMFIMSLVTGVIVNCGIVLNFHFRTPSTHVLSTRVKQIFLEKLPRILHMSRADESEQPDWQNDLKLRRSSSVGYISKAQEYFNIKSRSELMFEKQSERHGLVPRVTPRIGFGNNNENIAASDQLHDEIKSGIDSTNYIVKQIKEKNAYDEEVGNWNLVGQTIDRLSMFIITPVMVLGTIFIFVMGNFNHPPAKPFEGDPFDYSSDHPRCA
In short: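 Two-electrode voltage clamp at room temperature on Xenopus oocytes. Oocytes were injected with ~25 ng Torpedo subunit cRNA at 2α:1β:1γ:1δ, clamped at −50 mV and perfused with ND96 (pH 7.5) at ~2 mL/min. 10 μM ACh was applied, then ACh plus rising test compound (10 mM DMSO stock diluted in ND96). Applications lasted 15–20 s with ~3 min washes. Currents were normalized to ACh alone and fit to a logistic equation; 3 oocytes.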

Torpedo nACh receptor [8] = target: T1, Torpedo nACh receptor; assay: Photoincorporation of [3H]6 into nACh receptor-rich Torpedo membranes; format: binding; settings: for effect on nACh receptor subunit photolabeling by [3H]6: absence of agonist (resting state), 100 μM drug
In short: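 Electric-organ membranes were held at 2 mg protein/mL in Torpedo saline (pH 7.0) with 1 mM oxidized glutathione. Aliquots (160 pmol ACh sites) were equilibrated 30 min with 1.7 μM tritiated test compound (12 Ci/mmol), alone or with 100 μM tetracaine, 100 μM phencyclidine, 300 μM parent anesthetic and/or 1 mM carbamylcholine. Samples were UV-irradiated (365 nm) on ice for 30 min, then run on SDS-PAGE. Read-outs were fluorography (2 weeks) and scintillation counting of excised subunit bands.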

Xenopus laevis tadpoles [9] = settings: read-out: General Anesthesia LoRR EC50, cited from earlier work
GABAA receptor = settings: cited from earlier work
[10] = pure propofol in water; cited from earlier work
[11] = added to carbamylcholine-treated samples

| SMILES | Imax of GABA current enhancement [4] [%] | nH of GABA current enhancement [4] | nH of GABA concentration response curve in the presence of drug [4] | Shift in GABA dose response curve to the left [4] | Enhancement of specific [3H]flunitrazepam binding ([5]; 1.5 nM [3H]flunitrazepam) | effect on [3H]flunitrazepam binding above 40 μM [5] | nH of ACh current inhibition (Torpedo nACh receptor [7]) | EC50 (Xenopus laevis tadpoles [9]; ref Hall et al, 2010 [13]) [µM] | effect on nACh receptor subunit photolabeling by [3H]6 (Torpedo nACh receptor [8]) | further results |
| --- | --- | --- | --- | --- | --- | --- | --- | --- | --- | --- |
| CC(C)c1cc(CCCC2(C)N=N2)cc(C(C)C)c1O [Compound 6, 2,6-Diisopropyl-4-[3-(3-methyl-3H-diazirin-3-yl)-propyl]-phenol] | 22 ± 6 | 1.4 ± 1.3 | 0.9 ± 0.2 | 9 ^a fold | ~ 150% | caused no further change | 0.9 ± 0.2 |  |  | octanol/water partition coefficient [1]: 15,600 ± 1200; time stable in buffer [2]: at least 2.5 days; reversibility of anesthesia (Xenopus laevis tadpoles [3]): reversible; EC50 [5]: ~0.5 µM; EC50 [6]: ~0.5 µM |
| CC(C)c1cc(CCCC2(C)N=N2)cc(C(C)C)c1O [[^3H]6, ^3H-2,6-Diisopropyl-4-[3-(3-methyl-3H-diazirin-3-yl)-propyl]-phenol] |  |  |  |  |  |  |  |  |  | carbamylcholine-enhanced 3H photoincorporation in nACh receptor α-subunit (Torpedo nACh receptor [8]; 1.7 μM [3H]6): 3000 cpm; fraction of nACh receptor α-subunits photolabeled (Torpedo nACh receptor [8]; 1.7 μM [3H]6, carbamylcholine-enhanced): 0.2% |
| CC(C)c1ccc(C2(C(F)(F)F)N=N2)cc1O [m-TFD-propofol, 2-isopropyl-5-[3-(trifluoromethyl)-3H-diazirin-3-yl]phenol] |  |  |  |  |  |  |  | 3.1 |  | Direct activation (GABAA receptor; m-TFD-propofol at 30 μM, ref Hall et al, 2010 [13]): no direct agonist activity |
| c1ccc(C2(N3CCCCC3)CCCCC2)cc1 [phencyclidine] |  |  |  |  |  |  |  |  | little effect | additional decrease of [3H]6 photoincorporation (Torpedo nACh receptor [8]; [11]): ~ 20% |
| CC(C)c1cccc(C(C)C)c1O [propofol, 2,6-diisopropylphenol] | 16 ± 3 | 1.7 ± 1.2 | 1.1 ± 0.3 | 11 ^a fold | ~ 200% | caused a rapid decrease in binding | 0.8 ± 0.1 | 2.8 |  | Direct activation, current as % of maximal GABA response ([4]; absence of GABA): 30–50%; Enhancement of [3H]flunitrazepam binding ([5]; 1.5 nM [3H]flunitrazepam): 2x ^a; Enhancement of [3H]muscimol binding ([6]; 3 nM [3H]muscimol): 2.4x ^a; effect on [3H]muscimol binding above 30 μM ([6]; above 30 μM): caused a sharp decrease in binding; additional increase of [3H]6 photoincorporation (Torpedo nACh receptor [8]; [11]): ~ 20%; EC50 (Xenopus laevis tadpoles [9]; ref Krasowski et al, 2001 [2]): 1.9 µM; Direct activation, currents as % of the maximal GABA response (GABAA receptor; propofol alone): 30 – 70%; Direct activation (GABAA receptor; ref Krasowski et al, 2001 [2]): 67%; saturated concentration in water [10]: 1 ± 0.02 mM |
| CCCCNc1ccc(C(=O)OCCN(C)C)cc1 [tetracaine] |  |  |  |  |  |  |  |  | little effect; also recorded: no effect |  |
